Measured values as given in ChEMBL document CHEMBL1126750, “Nonpeptide angiotensin II receptor antagonists. Synthesis and biological activity of benzimidazolecarboxylic acids” (J Med Chem, 1993).

Columns and labels:
[1] = target: T1, Type-1 angiotensin II receptor (Bos taurus, UniProt P25104); assay: Inhibition of specific binding of [125 I ] Angiotensin-II (0.2 nM) to bovine adrenal cortex; type: tissue-based
T1 sequence (P25104 whole entry): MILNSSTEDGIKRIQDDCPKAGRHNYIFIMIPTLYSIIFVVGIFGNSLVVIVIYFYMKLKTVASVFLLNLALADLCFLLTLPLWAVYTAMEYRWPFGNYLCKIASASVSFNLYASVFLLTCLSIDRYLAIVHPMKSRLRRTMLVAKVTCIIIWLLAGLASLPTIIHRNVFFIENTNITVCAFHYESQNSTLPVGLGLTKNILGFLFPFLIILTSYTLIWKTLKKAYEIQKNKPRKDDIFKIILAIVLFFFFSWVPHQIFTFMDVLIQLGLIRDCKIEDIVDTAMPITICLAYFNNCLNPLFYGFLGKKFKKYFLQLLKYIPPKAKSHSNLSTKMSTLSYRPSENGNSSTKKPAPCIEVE

[2] = target: T2, Angiotensin II receptor (Rattus norvegicus) (UniProt P29089+P25095+P35351); assay: (§1) Percent inhibition of the Angiotensin-II (0.1micro g/kg, iv) induced pressor response after 7 hours of administration (3 mg/kg po) in rats; type: functional, organism-based
Outline: (§2)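 Conscious male Sprague-Dawley rats dosed orally with test compound; pressor response to AII challenge (0.1 µg/kg iv) measured at 3 and 7 h after dosing and expressed as percent inhibition. Duplicate experiments, with n = 3 for some compounds; variation in % inhibition under 30%.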

[3] = target: T2, Angiotensin II receptor (Rattus norvegicus); assay: Percent inhibition of the Angiotensin-II (0.1ug/kg, iv) induced pressor response after 3 hours of administration (3 mg/kg po) in rats; type: functional, organism-based; outline: as §2
[4] = target: T2, Angiotensin II receptor (Rattus norvegicus); assay: Percent inhibition of the Angiotensin-II (0.1ug/kg, iv) induced pressor response after 7 hours of administration (1 mg/kg po) in rats; type: functional, organism-based; outline: as §2
[5] = target: T2, Angiotensin II receptor (Rattus norvegicus); assay: Percent inhibition of the Angiotensin-II (0.1ug/kg, iv) induced pressor response after 3 hours of administration (1 mg/kg po) in rats; type: functional, organism-based; outline: as §2
Oryctolagus cuniculus = organism: Oryctolagus cuniculus; assay: Concentration required for inhibition of Angiotensin-II induced rabbit aorta strips contraction; type: functional
Outline: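 Isolated rabbit aortic strips contracted with AII (10 nM); test compound inhibition measured from concentration-inhibition curves, n = 6-8; IC50 is the concentration halving the AII-induced contraction.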

Rattus norvegicus [6] = assay: Percent inhibition of the Angiotensin-II (0.1micro g/kg, iv) induced pressor response after 7 hours of administration (10 mg/kg po) in rats; type: functional; outline: as §2
Rattus norvegicus [7] = assay: Percent inhibition of the Angiotensin-II (0.1ug/kg, iv) induced pressor response after 3 hours of administration (10 mg/kg po) in rats; type: functional; outline: as §2
Rattus norvegicus [8] = assay: Percent inhibition of the Angiotensin-II (0.1ug/kg, iv) induced pressor response after 7 hours of administration (3 mg/kg po) in rats; type: functional; outline: as §2
Rattus norvegicus [9] = assay: as §1; type: functional; outline: as §2

Row | SMILES | IC50 [1] | inhibition [4] | inhibition [5] | also measured
1 | CC(C)Cc1nc2cccc(C(=O)O)c2n1Cc1ccc(-c2ccccc2-c2nnn[nH]2)cc1 | 3200 nM | – | – | –
2 | CC(C)Cc1nc2cccc(C(=O)O)c2n1Cc1ccc(-c2ccccc2-c2nn[nH]n2)cc1 | – | 13% | -9% | inhibition [2]: 29%; inhibition [3]: 29%
3 | CCCOc1nc2cccc(C(=O)O)c2n1Cc1ccc(-c2ccccc2-c2nn[nH]n2)cc1 | – | 83% | 87% | inhibition [2]: 100%; inhibition [3]: 100%
4 | CCCCc1nc(Cl)c(CO)n1Cc1ccc(-c2ccccc2-c2nn[nH]n2)cc1 [LOSARTAN POTASSIUM] | 150 nM | – | – | –
5 | COC(=O)c1cccc2nc(OC)n(Cc3ccc(-c4ccccc4-c4nnn[nH]4)cc3)c12 | 490 nM | – | – | –
6 | CCSCc1nc2cccc(C(=O)O)c2n1Cc1ccc(-c2ccccc2-c2nn[nH]n2)cc1 | – | 57% | 68% | –
7 | CC(C)c1nc2cccc(C(=O)O)c2n1Cc1ccc(-c2ccccc2-c2nn[nH]n2)cc1 | – | – | – | inhibition [2]: 38%; inhibition [3]: 61%
8 | CSc1nc2cccc(C(=O)O)c2n1Cc1ccc(-c2ccccc2-c2nnn[nH]2)cc1 | 120 nM | – | – | –
9 | CCCNc1nc2cccc(C(=O)O)c2n1Cc1ccc(-c2ccccc2-c2nnn[nH]2)cc1 | 39 nM | – | – | –
10 | O=C(O)c1cccc2nc(OCC(F)(F)F)n(Cc3ccc(-c4ccccc4-c4nn[nH]n4)cc3)c12 | 580 nM | 7% | 28% | –
11 | CCCOc1nc2cccc(C(=O)O)c2n1Cc1ccc(-c2ccccc2-c2nnn[nH]2)cc1 | 190 nM | – | – | –
12 | COc1nc2cccc(C(=O)O)c2n1Cc1ccc(-c2ccccc2-c2nn[nH]n2)cc1 | – | 80% | 97% | –
13 | CCCNc1nc2cccc(C(=O)O)c2n1Cc1ccc(-c2ccccc2-c2nn[nH]n2)cc1 | – | 66% | 46% | inhibition [2]: 72%; inhibition [3]: 73%
14 | COCc1nc2cccc(C(=O)O)c2n1Cc1ccc(-c2ccccc2-c2nn[nH]n2)cc1 | 250 nM | 33% | 47% | –
15 | CCNc1nc2cccc(C(=O)O)c2n1Cc1ccc(-c2ccccc2-c2nnn[nH]2)cc1 | 62 nM | – | – | –
16 | CNc1nc2cccc(C(=O)O)c2n1Cc1ccc(-c2ccccc2-c2nnn[nH]2)cc1 | 170 nM | – | – | –
17 | O=C(O)c1cccc2nc(N3CCOCC3)n(Cc3ccc(-c4ccccc4-c4nnn[nH]4)cc3)c12 | > 1000 nM | – | – | –
18 | CCC(C)c1nc2cccc(C(=O)O)c2n1Cc1ccc(-c2ccccc2-c2nnn[nH]2)cc1 (centres undefined) | 3900 nM | – | – | –
19 | Cc1nc2cccc(C(=O)O)c2n1Cc1ccc(-c2ccccc2-c2nnn[nH]2)cc1 | 190 nM | – | – | –
20 | CCCSc1nc2cccc(C(=O)O)c2n1Cc1ccc(-c2ccccc2-c2nn[nH]n2)cc1 | – | 100% | 100% | inhibition [2]: 76%; inhibition [3]: 88%

Row | SMILES | IC50 [1] | inhibition [4] | inhibition [5] | also measured
21 | CCOc1nc2cc(C(=O)O)ccc2n1Cc1ccc(-c2ccccc2-c2nn[nH]n2)cc1 | 13000 nM | – | – | IC50 (Oryctolagus cuniculus): 191 nM; Inhibition (Rattus norvegicus [6]): 4%; Inhibition (Rattus norvegicus [7]): 4%
22 | CCCOc1nc2cccc(C(=O)OCC)c2n1Cc1ccc(-c2ccccc2-c2nn[nH]n2)cc1 | – | – | – | inhibition [3]: 66%; Inhibition (Rattus norvegicus [8]): 93%
23 | CCc1nc2cccc(C(=O)O)c2n1Cc1ccc(-c2ccccc2-c2nnn[nH]2)cc1 | 46 nM | – | – | –
24 | CC(C)c1nc2cccc(C(=O)O)c2n1Cc1ccc(-c2ccccc2-c2nnn[nH]2)cc1 | 82 nM | – | – | –
25 | CCSc1nc2cccc(C(=O)O)c2n1Cc1ccc(-c2ccccc2-c2nnn[nH]2)cc1 | 170 nM | – | – | –
26 | CCOCc1nc2cccc(C(=O)O)c2n1Cc1ccc(-c2ccccc2-c2nnn[nH]2)cc1 | 440 nM | – | – | –
27 | CCCOc1nc2cccc(C(=O)OCC)c2n1Cc1ccc(-c2ccccc2-c2nnn[nH]2)cc1 | 1000 nM | – | – | –
28 | CCOCc1nc2cccc(C(=O)O)c2n1Cc1ccc(-c2ccccc2-c2nn[nH]n2)cc1 | – | 29% | 63% | –
29 | CCOc1nc2cccc(C(=O)OC)c2n1Cc1ccc(-c2ccccc2-c2nn[nH]n2)cc1 | – | 90% | 100% | inhibition [2]: 100%; inhibition [3]: 100%
30 | CCCCCc1nc2cccc(C(=O)O)c2n1Cc1ccc(-c2ccccc2-c2nnn[nH]2)cc1 | 560 nM | – | – | –
31 | CCCCNc1nc2cccc(C(=O)O)c2n1Cc1ccc(-c2ccccc2-c2nnn[nH]2)cc1 | 650 nM | – | – | –
32 | CCOc1nc2cccc(C(=O)O)c2n1Cc1ccc(-c2ccccc2C(=O)O)cc1 | 190 nM | 44% | 26% | inhibition [2]: 49%; inhibition [3]: 37%
33 | Cc1nc2cccc(C(=O)O)c2n1Cc1ccc(-c2ccccc2-c2nn[nH]n2)cc1 | – | – | – | inhibition [3]: 50%; Inhibition (Rattus norvegicus [9]): 51%
34 | CCSCc1nc2cccc(C(=O)O)c2n1Cc1ccc(-c2ccccc2-c2nnn[nH]2)cc1 | 300 nM | – | – | –
35 | CSCc1nc2cccc(C(=O)O)c2n1Cc1ccc(-c2ccccc2-c2nn[nH]n2)cc1 | 150 nM | 44% | 85% | –
36 | C=CCOc1nc2cccc(C(=O)OC)c2n1Cc1ccc(-c2ccccc2-c2nnn[nH]2)cc1 | 850 nM | – | – | –
37 | CCOc1nc2c(C(=O)O)cccc2n1Cc1ccc(-c2ccccc2-c2nn[nH]n2)cc1 | – | – | – | IC50 (Oryctolagus cuniculus): 131 nM; Inhibition (Rattus norvegicus [6]): 5%; Inhibition (Rattus norvegicus [7]): 22%
38 | CCOc1nc2ccc(C(=O)O)cc2n1Cc1ccc(-c2ccccc2-c2nn[nH]n2)cc1 | 930 nM | – | – | IC50 (Oryctolagus cuniculus): 1.9 nM; Inhibition (Rattus norvegicus [6]): 34%; Inhibition (Rattus norvegicus [7]): 50%
39 | CCCCOc1nc2cccc(C(=O)OC)c2n1Cc1ccc(-c2ccccc2-c2nnn[nH]2)cc1 | > 1000 nM | – | – | –
40 | CCCCc1nc2cccc(C(=O)O)c2n1Cc1ccc(-c2ccccc2-c2nn[nH]n2)cc1 | – | 53% | 49% | inhibition [3]: 80%; Inhibition (Rattus norvegicus [9]): 76%

Row | SMILES | IC50 [1] | inhibition [4] | inhibition [5] | also measured
41 | CCOc1nc2cccc(C(=O)OC)c2n1Cc1ccc(-c2ccccc2-c2nnn[nH]2)cc1 | 66 nM | – | – | –
42 | COC(=O)c1cccc2nc(OC)n(Cc3ccc(-c4ccccc4-c4nn[nH]n4)cc3)c12 | – | 89% | 94% | –
43 | O=C(O)c1cccc2nc(N3CCCCC3)n(Cc3ccc(-c4ccccc4-c4nnn[nH]4)cc3)c12 | > 1000 nM | – | – | –
44 | COC(=O)c1cccc2nc(OCC(F)(F)F)n(Cc3ccc(-c4ccccc4-c4nn[nH]n4)cc3)c12 | – | 9% | 36% | –
45 | CSc1nc2cccc(C(=O)O)c2n1Cc1ccc(-c2ccccc2-c2nn[nH]n2)cc1 | – | 81% | 100% | inhibition [2]: 95%; inhibition [3]: 100%
46 | CC[S+]([O-])c1nc2cccc(C(=O)OC)c2n1Cc1ccc(-c2ccccc2-c2nn[nH]n2)cc1 (centres undefined) | > 1000 nM | – | – | –
47 | CCCCc1nc2cccc(C(=O)O)c2n1Cc1ccc(-c2ccccc2-c2nnn[nH]2)cc1 | 550 nM | – | – | –
48 | CCSc1nc2cccc(C(=O)OC)c2n1Cc1ccc(-c2ccccc2-c2nn[nH]n2)cc1 | 440 nM | – | – | –
49 | COCCc1nc2cccc(C(=O)O)c2n1Cc1ccc(-c2ccccc2-c2nn[nH]n2)cc1 | 580 nM | 3% | 13% | –
50 | COc1nc2cccc(C(=O)O)c2n1Cc1ccc(-c2ccccc2-c2nnn[nH]2)cc1 | 32 nM | – | – | –
51 | CSCCc1nc2cccc(C(=O)O)c2n1Cc1ccc(-c2ccccc2-c2nn[nH]n2)cc1 | 620 nM | 10% | 10% | –
52 | O=C(O)c1cccc2nc(C3CC3)n(Cc3ccc(-c4ccccc4-c4nn[nH]n4)cc3)c12 | 84 nM | 88% | 80% | inhibition [2]: 96%; inhibition [3]: 92%
53 | CCCc1nc2cccc(C(=O)O)c2n1Cc1ccc(-c2ccccc2-c2nn[nH]n2)cc1 | 170 nM | 69% | 83% | inhibition [2]: 91%; inhibition [3]: 90%
54 | CCCCc1nc(Cl)c(CO)n1Cc1ccc(-c2ccccc2-c2nnn[nH]2)cc1 | – | 34% | 21% | inhibition [2]: 74%; inhibition [3]: 62%
55 | COC(=O)c1cccc2nc(OCC(F)(F)F)n(Cc3ccc(-c4ccccc4-c4nnn[nH]4)cc3)c12 | > 1000 nM | – | – | –
56 | C=CCOc1nc2cccc(C(=O)OC)c2n1Cc1ccc(-c2ccccc2-c2nn[nH]n2)cc1 | – | 12% | 14% | –
57 | CCC(C)c1nc2cccc(C(=O)O)c2n1Cc1ccc(-c2ccccc2-c2nn[nH]n2)cc1 (centres undefined) | – | 0% | 6% | inhibition [2]: 18%; inhibition [3]: 15%
58 | CCSc1nc2cccc(C(=O)O)c2n1Cc1ccc(-c2ccccc2-c2nn[nH]n2)cc1 | – | 90% | 87% | inhibition [2]: 97%; inhibition [3]: 99%
59 | CCCSc1nc2cccc(C(=O)O)c2n1Cc1ccc(-c2ccccc2-c2nnn[nH]2)cc1 | 120 nM | – | – | –
60 | CCN(C)c1nc2cccc(C(=O)O)c2n1Cc1ccc(-c2ccccc2-c2nnn[nH]2)cc1 | > 1000 nM | – | – | –
